The record followed here is ChEMBL document CHEMBL1156183, “Identification of very potent inhibitor of human aminopeptidase N (CD13)” (Bioorg Med Chem Lett, 2010).

For experiment [1], the target named is T1, Aminopeptidase N (Sus scrofa) (UniProt P15145).
T1 sequence (whole entry): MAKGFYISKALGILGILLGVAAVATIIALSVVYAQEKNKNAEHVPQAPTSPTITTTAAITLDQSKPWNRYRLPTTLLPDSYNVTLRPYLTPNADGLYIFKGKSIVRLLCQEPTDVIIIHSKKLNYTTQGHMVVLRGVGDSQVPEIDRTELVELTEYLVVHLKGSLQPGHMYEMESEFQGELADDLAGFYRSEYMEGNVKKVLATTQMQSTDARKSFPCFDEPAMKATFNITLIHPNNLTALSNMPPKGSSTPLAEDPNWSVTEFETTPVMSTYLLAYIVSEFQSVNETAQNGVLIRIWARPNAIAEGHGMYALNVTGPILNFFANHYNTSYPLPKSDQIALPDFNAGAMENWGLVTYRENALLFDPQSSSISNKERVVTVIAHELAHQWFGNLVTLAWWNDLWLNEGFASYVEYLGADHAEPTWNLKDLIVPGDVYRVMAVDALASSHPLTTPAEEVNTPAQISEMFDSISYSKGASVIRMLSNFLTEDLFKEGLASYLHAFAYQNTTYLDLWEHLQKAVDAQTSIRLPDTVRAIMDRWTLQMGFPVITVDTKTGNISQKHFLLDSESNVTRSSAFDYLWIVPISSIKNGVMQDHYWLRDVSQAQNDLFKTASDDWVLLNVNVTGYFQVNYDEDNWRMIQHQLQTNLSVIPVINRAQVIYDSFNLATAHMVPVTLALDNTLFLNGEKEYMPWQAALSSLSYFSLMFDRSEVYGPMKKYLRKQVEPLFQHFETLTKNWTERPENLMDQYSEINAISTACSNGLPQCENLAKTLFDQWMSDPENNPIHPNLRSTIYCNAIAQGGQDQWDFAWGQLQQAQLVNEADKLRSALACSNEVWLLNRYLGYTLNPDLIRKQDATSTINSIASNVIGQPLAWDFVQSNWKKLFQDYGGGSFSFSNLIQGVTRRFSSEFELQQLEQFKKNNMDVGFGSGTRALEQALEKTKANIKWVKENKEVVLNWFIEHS
Description: Inhibition of pig aminopeptidase N assessed as ACC fluorophore released after 30 mins using Alanine ACC as substrate. The gist of the method: (§1)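 Enzyme (0.45 nM) preincubated 30 min at 37 C with phosphinate inhibitor (eight concentrations) in 100 mM Tris-HCl pH 7.5 (buffer made at 20 C), final DMSO 1%. Ala-ACC added at 50 uM final. ACC release read continuously in kinetic mode, ex 355/em 460 nm. IC50 values are means of two experiments.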

Experiment [2] has as its target T2, Aminopeptidase N (Rattus norvegicus) (UniProt P15684).
T2 sequence (whole entry): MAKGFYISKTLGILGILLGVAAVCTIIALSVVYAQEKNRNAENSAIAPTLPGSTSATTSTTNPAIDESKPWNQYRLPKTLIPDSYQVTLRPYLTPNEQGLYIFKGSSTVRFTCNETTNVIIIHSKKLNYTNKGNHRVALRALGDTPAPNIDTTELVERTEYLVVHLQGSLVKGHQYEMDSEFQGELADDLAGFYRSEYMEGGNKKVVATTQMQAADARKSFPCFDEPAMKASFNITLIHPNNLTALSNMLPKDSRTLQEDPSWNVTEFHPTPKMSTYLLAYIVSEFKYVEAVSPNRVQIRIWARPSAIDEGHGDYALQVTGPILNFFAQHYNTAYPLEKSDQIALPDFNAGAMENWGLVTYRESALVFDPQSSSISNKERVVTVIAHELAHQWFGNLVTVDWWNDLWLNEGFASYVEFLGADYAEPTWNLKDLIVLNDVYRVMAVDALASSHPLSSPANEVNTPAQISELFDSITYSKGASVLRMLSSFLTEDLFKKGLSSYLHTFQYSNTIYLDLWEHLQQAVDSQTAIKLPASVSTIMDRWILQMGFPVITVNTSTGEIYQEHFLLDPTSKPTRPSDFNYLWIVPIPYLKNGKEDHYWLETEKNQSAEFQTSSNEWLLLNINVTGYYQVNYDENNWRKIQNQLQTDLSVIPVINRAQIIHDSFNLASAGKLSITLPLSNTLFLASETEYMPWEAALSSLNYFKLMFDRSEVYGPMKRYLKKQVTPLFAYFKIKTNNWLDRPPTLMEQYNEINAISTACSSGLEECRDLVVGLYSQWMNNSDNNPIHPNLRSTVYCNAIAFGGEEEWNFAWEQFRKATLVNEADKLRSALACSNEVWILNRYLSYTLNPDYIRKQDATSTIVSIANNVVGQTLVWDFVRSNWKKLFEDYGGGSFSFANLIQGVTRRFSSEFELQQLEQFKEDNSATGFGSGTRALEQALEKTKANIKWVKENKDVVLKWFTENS
Description: Inhibition of rat aminopeptidase N assessed as ACC fluorophore released after 30 mins using Alanine ACC as substrate. In short, it runs like this: as §1

Experiment [3] is described as follows: Selectivity ratio of IC50 for pig aminopeptidase N to the IC50 for human aminopeptidase N.
A short description of experiment [4]: Selectivity ratio of IC50 for rat aminopeptidase N to the IC50 for human aminopeptidase N.

In general, IC50 refers to the concentration that gives 50% inhibition. For `CCCC(N)P(=O)(O)C(=S)NCc1ccc(C(=O)O)cc1` (centres undefined), the IC50 in experiment [1] and in experiment [2] was above 20000 nM throughout.
Take `CSCCCNC(=S)P(=O)(O)C(C)N` (centres undefined): the IC50 in experiment [1] is 2450 nM; in experiment [2], 3450 nM.
The like results for `CCCCC(N)P(=O)(O)C(O)CCc1ccccc1` (centres undefined) were, in that order, 210 nM and 520 nM.
The like results for `NC(Cc1ccccc1)P(=O)(O)C(O)CCc1ccccc1` (centres undefined) were, in that order, 660 nM and 1600 nM.
The like results for `CCC(N)P(=O)(O)C(=S)NCCCSC` (centres undefined) were, in that order, 1650 nM and 2500 nM.
For `CCOC(=O)c1ccc(CNC(=S)P(=O)(O)C(N)CCc2ccccc2)cc1` (centres undefined), the IC50 in experiment [1] and in experiment [2] was above 20000 nM throughout.
In the case of `CCCC(N)P(=O)(O)C(=S)NCc1ccccc1` (centres undefined), the IC50 in experiment [1] was found to be 1600 nM; in experiment [2], 2100 nM.
The like results for `CNC(=S)P(=O)(O)C(N)CC(C)C` (centres undefined) were, in that order, above 20000 nM and 10800 nM.
The like results for `NC(CCc1ccccc1)P(=O)(O)C(O)CCc1ccccc1` (centres undefined) were, in that order, 220 nM and 400 nM.
The like results for `CCCCC(N)P(=O)(O)C(=S)NCc1ccccc1` (centres undefined) were, in that order, 620 nM and 1100 nM.
On to `CCCCC(N)P(=O)(O)C(=S)NCc1ccccc1C(=O)OC` (centres undefined), for which the IC50 in experiment [1] and in experiment [2] was above 20000 nM each time.
Take `NC(c1ccccc1)P(=O)(O)C(O)c1ccccc1` (centres undefined): the results for the half-maximal inhibitory concentration (IC50) in experiment [1] and in experiment [2] were 550 nM and 460 nM, respectively.
The like results for `CCOC(=O)c1ccc(CNC(=S)P(=O)(O)C(C)N)cc1` (centres undefined) were, in that order, above 20000 nM and above 20000 nM.
For the compound `CC(C)c1ccc(C(O)P(=O)(O)C(C)N)cc1` (centres undefined), the IC50 in experiment [1] was 1200 nM; in experiment [2] it was 3500 nM.
The like results for `CC(N)P(=O)(O)C(=S)NCc1ccccc1` (centres undefined) were, in that order, 1900 nM and 1450 nM.
Consider `CCCCC(N)P(=O)(O)C(=S)NCCCSC` (centres undefined), for which the results for the half-maximal inhibitory concentration (IC50) in experiment [1] and in experiment [2] were 360 nM and 610 nM, respectively.
Regarding `CNC(=S)P(=O)(O)C(N)C(C)C` (centres undefined), the results for the concentration for half-maximal inhibition (IC50) in experiment [1] and in experiment [2] were 10200 nM and 21400 nM, respectively.
Regarding `CC(O)P(=O)(O)C(N)c1ccccc1` (centres undefined), the IC50 in experiment [1] was determined as 48000 nM; in experiment [2], 15200 nM.
The like results for `CC(C)C(N)P(=O)(O)C(O)CCc1ccccc1` (centres undefined) were, in that order, 500 nM and 1100 nM.
The like results for `CCCCC(N)P(=O)(O)C(O)C(C)c1ccccc1` (centres undefined) were, in that order, 220 nM and 460 nM.
The like results for `CCCC(N)P(=O)(O)C(=S)NCc1ccccc1C(=O)OC` (centres undefined) were, in that order, above 20000 nM and above 20000 nM.
For the compound `CC(C)CNC(=S)P(=O)(O)C(N)C(C)C` (centres undefined), the figures for the IC50 in experiment [1] and in experiment [2] were 4800 nM and 8950 nM, respectively.
On to `CCC(N)P(=O)(O)C(O)CCc1ccccc1` (centres undefined), for which the IC50 in experiment [1] turned out to be 1300 nM; in experiment [2], 2400 nM.
The like results for `CCCCCCNC(=S)P(=O)(O)C(N)CC(C)C` (centres undefined) were, in that order, 1400 nM and 1700 nM.
For `CCCC(N)P(=O)(O)C(=S)NCc1ccc(C(=O)OCC)cc1` (centres undefined), the IC50 in experiment [1] and in experiment [2] was above 20000 nM each time.
For the compound `CC(C)CC(N)P(=O)(O)C(O)CCc1ccccc1` (centres undefined), the IC50 in experiment [1] was found to be 1000 nM; in experiment [2], 920 nM.
The like results for `CCCC(N)P(=O)(O)C(=S)NCCCSC` (centres undefined) were, in that order, 1950 nM and 1450 nM.
The like results for `CCCC(N)P(=O)(O)C(=S)NCCc1ccccc1` (centres undefined) were, in that order, 1350 nM and 2550 nM.
The like results for `COc1ccc(CNC(=S)P(=O)(O)C(C)N)cc1` (centres undefined) were, in that order, above 20000 nM and above 20000 nM.
Consider `NC(CCc1ccccc1)P(=O)(O)C(=S)NCc1ccccc1` (centres undefined), for which the results for the 50% inhibitory concentration (IC50) in experiment [1] and in experiment [2] were 2300 nM and 2500 nM, respectively.
The like results for `COC(=O)c1ccccc1CNC(=S)P(=O)(O)C(N)CC(C)C` (centres undefined) were, in that order, above 20000 nM and above 20000 nM.
The like results for `CCCNC(=S)P(=O)(O)C(N)CCc1ccccc1` (centres undefined) were, in that order, 1450 nM and 1350 nM.
`COc1ccc(CNC(=S)P(=O)(O)C(N)CCc2ccccc2)cc1` (centres undefined): the Ratio IC50 in experiment [3] and in experiment [4] was 4 throughout. For the same compound, the IC50 in experiment [1] and in experiment [2] was 2650 nM each time.
With `CC(C)CC(N)P(=O)(O)C(=S)NCCc1ccccc1` (centres undefined), the figures for the half-maximal inhibitory concentration (IC50) in experiment [1] and in experiment [2] were 4200 nM and 5400 nM, respectively.
The like results for `CCCCC(N)P(=O)(O)C(O)c1ccc(O)cc1` (centres undefined) were, in that order, 5800 nM and 6200 nM.
`CCCCC(N)P(=O)(O)C(=S)NCc1ccc(OC)cc1` (centres undefined): the IC50 stood at 460 nM in experiment [1] and 1050 nM in experiment [2].
Consider `CCCC(N)P(=O)(O)C(O)Cc1ccccc1` (centres undefined), for which the IC50 in experiment [1] worked out at 950 nM; in experiment [2], 1200 nM.
Take `CC(C)CC(O)P(=O)(O)C(N)c1ccccc1` (centres undefined): the concentration for half-maximal inhibition (IC50) was 12000 nM in experiment [1] and 4700 nM in experiment [2].
The like results for `CCCCC(N)P(=O)(O)C(=S)NCC(=O)OCc1ccccc1` (centres undefined) were, in that order, above 20000 nM and above 20000 nM.
The like results for `CSCCCNC(=S)P(=O)(O)C(N)CCc1ccccc1` (centres undefined) were, in that order, 1550 nM and 1650 nM.
The like results for `CCCCC(N)P(=O)(O)C(=S)NCCc1ccccc1` (centres undefined) were, in that order, 250 nM and 620 nM.
As to `NC(c1ccccc1)P(=O)(O)C(O)CCc1ccccc1` (centres undefined), the IC50 in experiment [1] came to 240 nM; in experiment [2], 2200 nM.
The like results for `CCCCCCNC(=S)P(=O)(O)C(N)C(C)C` (centres undefined) were, in that order, 1700 nM and 5050 nM.
The like results for `CC(C)CC(N)P(=O)(O)C(=S)NCc1ccccc1` (centres undefined) were, in that order, 2800 nM and 5100 nM.
The like results for `CC(N)P(=O)(O)C(=S)NCCc1ccccc1` (centres undefined) were, in that order, 5200 nM and 8700 nM.
For the compound `CCCC(N)P(=O)(O)C(=S)NCc1ccc(OC)cc1` (centres undefined), the concentration for half-maximal inhibition (IC50) in experiment [1] amounted to 2150 nM; in experiment [2] it was 2450 nM.
